Assay results collected from several papers.
Each line is one published result; the experiments were not run side by side. ≈ marks a conversion by molar mass, not a printed value.

| SMILES | tested on | assay | test system | conditions | endpoint | value |
| --- | --- | --- | --- | --- | --- | --- |
| O=C1NC(=S)S/C1=C\c1c2ccccc2c(-c2ccc(N(c3ccccc3)c3ccccc3)cc2)c2ccccc12 | Staphylococcus epidermidis | microbial growth, broth dilution | ATCC12228 |  | MIC | > 1000 µg/mL |
| COc1c2ccoc2cc2oc(=O)ccc12 |  | tubulin polymerisation, inhibitor |  | 10 µM | inhibition | 22.5% |
| C[C@H](O)[C@H](O)[C@@H](O)[C@@H](O)[C@@H]1OC[C@@]2(C)[C@@H]3CC[C@]4(C)[C@H](CC=C5[C@@H]6CC(C)(C)CC[C@]6(C(=O)O)CC[C@]54C)[C@@]3(C)CC[C@@H]2O1 | Leishmania mexicana | parasite growth, resazurin |  | 50 µM, amastigote | inhibition | 100% |
| Cc1ccc(-c2nc3ccccc3s2)cc1NC(=O)c1cc([N+](=O)[O-])c(N(C)C)cc1Cl | Leishmania mexicana | parasite growth | J774.A1 | intracellular, amastigote | EC50 | > 10 µM |
| CC(=O)O[C@@H]1c2c(ccc3ccc(=O)oc23)OC(C)(C)[C@@H]1OC(=O)C1(C)OC1C (stereo partly shown) |  | tubulin polymerisation, inhibitor |  | 10 µM | inhibition | 32.8% |
| CC1(C)CC[C@]2(C(=O)OCc3ccccc3[N+](=O)[O-])CC[C@]3(C)C(=CC[C@@H]4[C@@]5(C)CC[C@H](O)[C@@](C)(CO)[C@@H]5CC[C@]43C)[C@@H]2C1 | Leishmania mexicana | parasite growth, resazurin |  | 50 µM, amastigote | inhibition | 100% |
| O=C1NC(=S)S/C1=C\c1ccc(-c2ccc(N(c3ccccc3)c3ccccc3)cc2)cc1 | Staphylococcus epidermidis | microbial killing, broth dilution | ATCC12228 |  | MBC | 250 µg/mL (≈ 538 µM) |
| CC1(C)CC[C@]2(C(=O)OCN3C(=O)c4ccccc4C3=O)CC[C@]3(C)C(=CC[C@@H]4[C@@]5(C)CC[C@H](O)[C@@](C)(CO)[C@@H]5CC[C@]43C)[C@@H]2C1 | Leishmania mexicana | parasite growth, resazurin |  | 50 µM, amastigote | inhibition | 98.6% |
| Cc1ccc(-c2nc3ccccc3s2)cc1NC(=O)c1cc([N+](=O)[O-])ccc1O | Leishmania mexicana | parasite growth | J774.A1 | intracellular, amastigote | EC50 | > 10 µM |
| O=Cc1ccc(CO)o1 |  | tubulin polymerisation, inhibitor |  | 10 µM | inhibition | 13.4% |
| COC(=O)[C@]12CCC(C)(C)C[C@H]1C1=CC[C@@H]3[C@@]4(C)CC[C@@H]5O[C@H]([C@H](O)[C@@H](O)[C@H](O)[C@H](O)CO)OC[C@@]5(C)[C@@H]4CC[C@@]3(C)[C@]1(C)CC2 | Leishmania mexicana | parasite growth, resazurin |  | 50 µM, amastigote | inhibition | 100% |
| O=C1NC(=S)N/C1=C\c1ccc(-c2ccc(N(c3ccccc3)c3ccccc3)cc2)cc1 | Staphylococcus epidermidis | microbial killing, broth dilution | ATCC12228 |  | MBC | > 1000 µg/mL |
| O=c1ccc2cc3ccoc3cc2o1 |  | tubulin polymerisation, inhibitor |  | 10 µM | inhibition | 30.1% |
| O=C(O)CN1C(=O)/C(=C/c2ccc(-c3ccc(N(c4ccccc4)c4ccccc4)cc3)c3ccccc23)SC1=S | Staphylococcus epidermidis | microbial growth, broth dilution | ATCC12228 |  | MIC | 500 µg/mL (≈ 873 µM) |
| Cc1cc(Cl)c(Cl)cc1NC(=O)c1cc([N+](=O)[O-])c(F)cc1F | Leishmania mexicana | parasite growth | J774.A1 | intracellular, amastigote | EC50 | 0.34 µM |
| CC1(C)CC[C@]2(NC(=O)N[C@H]3C(O)O[C@H](CO)[C@@H](O)[C@@H]3O)CC[C@]3(C)C(=CC[C@@H]4[C@@]5(C)CC[C@@H]6OC(C)(C)OC[C@@]6(C)[C@@H]5CC[C@]43C)[C@@H]2C1 (stereo partly shown) | Leishmania mexicana | parasite growth, resazurin |  | 50 µM, amastigote | inhibition | 97.2% |
